Source: ChEMBL document CHEMBL3864121, “Development of ebsulfur analogues as potent antibacterials against methicillin-resistant Staphylococcus aureus” (Bioorg Med Chem, 2016)
≈ marks a conversion by molar mass, not a printed value.

system: Staphylococcus aureus; test: Antibacterial activity against methicillin-sensitive Staphylococcus aureus ATCC 6538 measured after overnight incubation by broth double-dilution method; type: functional; conditions: not given
In short: (§1)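 MIC by broth double-dilution in liquid Mueller-Hinton medium. Values are reported in µg/mL.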

Compound	MIC [µg/mL]
O=c1c2ccccc2sn1CCc1ccccc1	3.9 (≈ 15.3 µM)

system: Staphylococcus aureus; test: Antibacterial activity against methicillin-sensitive Staphylococcus aureus ATCC 25923 measured after overnight incubation by broth double-dilution method; type: functional; conditions: not given; in short: as §1

Compound	MIC [µg/mL]
O=c1c2ccccc2sn1CCc1ccccc1	1 (≈ 3.92 µM)

system: Staphylococcus aureus; test: Antibacterial activity against methicillin-sensitive Staphylococcus aureus ATCC 29213 measured after overnight incubation by broth double-dilution method; type: functional; conditions: not given; in short: as §1

Compound	MIC [µg/mL]
O=c1c2ccccc2sn1CCc1ccccc1	2 (≈ 7.83 µM)

system: Staphylococcus aureus; test: Antibacterial activity against methicillin-resistant Staphylococcus aureus ATCC 33591 measured after overnight incubation by broth double-dilution method; type: functional; conditions: not given; in short: as §1

Compound	MIC [µg/mL]
O=c1c2ccccc2sn1CCc1ccccc1	1 (≈ 3.92 µM)

system: Staphylococcus aureus; test: Antibacterial activity against methicillin-resistant Staphylococcus aureus 1 measured after overnight incubation by broth double-dilution method; type: functional; conditions: not given; in short: as §1

Compound	MIC [µg/mL]
O=c1c2ccccc2sn1CCc1ccccc1	1 (≈ 3.92 µM)

system: Staphylococcus aureus; test: Antibacterial activity against methicillin-resistant Staphylococcus aureus 2 measured after overnight incubation by broth double-dilution method; type: functional; conditions: not given; in short: as §1

Compound	MIC [µg/mL]
O=c1c2ccccc2sn1CCc1ccccc1	1 (≈ 3.92 µM)

system: Staphylococcus aureus; test: Antibacterial activity against methicillin-resistant Staphylococcus aureus BRS3 measured after overnight incubation by broth double-dilution method; type: functional; conditions: not given; in short: as §1

Compound	MIC [µg/mL]
O=c1c2ccccc2sn1CCc1ccccc1	2 (≈ 7.83 µM)

system: Staphylococcus aureus; test: Antibacterial activity against methicillin-resistant Staphylococcus aureus C1 measured after overnight incubation by broth double-dilution method; type: functional; conditions: not given; in short: as §1

Compound	MIC [µg/mL]
O=c1c2ccccc2sn1CCc1ccccc1	2 (≈ 7.83 µM)

system: Staphylococcus aureus; test: Antibacterial activity against methicillin-resistant Staphylococcus aureus C2 measured after overnight incubation by broth double-dilution method; type: functional; conditions: not given; in short: as §1

Compound	MIC [µg/mL]
O=c1c2ccccc2sn1CCc1ccccc1	2 (≈ 7.83 µM)

system: Staphylococcus aureus; test: Antibacterial activity against methicillin-resistant Staphylococcus aureus C7 measured after overnight incubation by broth double-dilution method; type: functional; conditions: not given; in short: as §1

Compound	MIC [µg/mL]
O=c1c2ccccc2sn1CCc1ccccc1	2 (≈ 7.83 µM)

system: Staphylococcus aureus; test: Antibacterial activity against methicillin-resistant Staphylococcus aureus C14 measured after overnight incubation by broth double-dilution method; type: functional; conditions: not given; in short: as §1

Compound	MIC [µg/mL]
O=c1c2ccccc2sn1CCc1ccccc1	2 (≈ 7.83 µM)

system: Staphylococcus aureus; test: Antibacterial activity against methicillin-resistant Staphylococcus aureus C16 measured after overnight incubation by broth double-dilution method; type: functional; conditions: not given; in short: as §1

Compound	MIC [µg/mL]
O=c1c2ccccc2sn1CCc1ccccc1	3.9 (≈ 15.3 µM)

system: Staphylococcus aureus; test: Antibacterial activity against methicillin-resistant Staphylococcus aureus C19 measured after overnight incubation by broth double-dilution method; type: functional; conditions: not given; in short: as §1

Compound	MIC [µg/mL]
O=c1c2ccccc2sn1CCc1ccccc1	1 (≈ 3.92 µM)

system: Staphylococcus aureus; test: Antibacterial activity against methicillin-resistant Staphylococcus aureus G1 measured after overnight incubation by broth double-dilution method; type: functional; conditions: not given; in short: as §1

Compound	MIC [µg/mL]
O=c1c2ccccc2sn1CCc1ccccc1	0.5 (≈ 1.96 µM)

system: Staphylococcus aureus; test: Antibacterial activity against methicillin-resistant Staphylococcus aureus G6 measured after overnight incubation by broth double-dilution method; type: functional; conditions: not given; in short: as §1

Compound	MIC [µg/mL]
O=c1c2ccccc2sn1CCc1ccccc1	1 (≈ 3.92 µM)

system: Staphylococcus aureus; test: Antibacterial activity against methicillin-resistant Staphylococcus aureus G12 measured after overnight incubation by broth double-dilution method; type: functional; conditions: not given; in short: as §1

Compound	MIC [µg/mL]
O=c1c2ccccc2sn1CCc1ccccc1	1 (≈ 3.92 µM)

system: Staphylococcus aureus; test: Antibacterial activity against methicillin-resistant Staphylococcus aureus G14 measured after overnight incubation by broth double-dilution method; type: functional; conditions: not given; in short: as §1

Compound	MIC [µg/mL]
O=c1c2ccccc2sn1CCc1ccccc1	1 (≈ 3.92 µM)

system: Staphylococcus aureus; test: Antibacterial activity against methicillin-resistant Staphylococcus aureus NRS4 measured after overnight incubation by broth double-dilution method; type: functional; conditions: not given; in short: as §1

Compound	MIC [µg/mL]
O=c1c2ccccc2sn1CCc1ccccc1	2 (≈ 7.83 µM)

system: Staphylococcus aureus; test: Antibacterial activity against methicillin-resistant Staphylococcus aureus NRS51 measured after overnight incubation by broth double-dilution method; type: functional; conditions: not given; in short: as §1

Compound	MIC [µg/mL]
O=c1c2ccccc2sn1CCc1ccccc1	2 (≈ 7.83 µM)

system: Staphylococcus aureus; test: Antibacterial activity against methicillin-resistant Staphylococcus aureus NRS77 measured after overnight incubation by broth double-dilution method; type: functional; conditions: not given; in short: as §1

Compound	MIC [µg/mL]
O=c1c2ccccc2sn1CCc1ccccc1	2 (≈ 7.83 µM)

system: Staphylococcus aureus; test: Antibacterial activity against methicillin-resistant Staphylococcus aureus S14 measured after overnight incubation by broth double-dilution method; type: functional; conditions: not given; in short: as §1

Compound	MIC [µg/mL]
O=c1c2ccccc2sn1CCc1ccccc1	0.5 (≈ 1.96 µM)

system: Staphylococcus aureus; test: Antibacterial activity against methicillin-resistant Staphylococcus aureus S17 measured after overnight incubation by broth double-dilution method; type: functional; conditions: not given; in short: as §1

Compound	MIC [µg/mL]
O=c1c2ccccc2sn1CCc1ccccc1	1 (≈ 3.92 µM)

system: Staphylococcus aureus; test: Antibacterial activity against methicillin-resistant Staphylococcus aureus S22 measured after overnight incubation by broth double-dilution method; type: functional; conditions: not given; in short: as §1

Compound	MIC [µg/mL]
O=c1c2ccccc2sn1CCc1ccccc1	3.9 (≈ 15.3 µM)

system: Staphylococcus aureus; test: Antibacterial activity against methicillin-resistant Staphylococcus aureus S24 measured after overnight incubation by broth double-dilution method; type: functional; conditions: not given; in short: as §1

Compound	MIC [µg/mL]
O=c1c2ccccc2sn1CCc1ccccc1	2 (≈ 7.83 µM)

system: Staphylococcus aureus; test: Antibacterial activity against methicillin-resistant Staphylococcus aureus USA100 measured after overnight incubation by broth double-dilution method; type: functional; conditions: not given; in short: as §1

Compound	MIC [µg/mL]
O=c1c2ccccc2sn1CCc1ccccc1	3.9 (≈ 15.3 µM)

system: Staphylococcus aureus; test: Antibacterial activity against methicillin-resistant Staphylococcus aureus USA200 measured after overnight incubation by broth double-dilution method; type: functional; conditions: not given; in short: as §1

Compound	MIC [µg/mL]
O=c1c2ccccc2sn1CCc1ccccc1	2 (≈ 7.83 µM)

system: Staphylococcus aureus; test: Antibacterial activity against methicillin-resistant Staphylococcus aureus USA300 measured after overnight incubation by broth double-dilution method; type: functional; conditions: not given; in short: as §1

Compound	MIC [µg/mL]
O=c1c2ccccc2sn1CCc1ccccc1	2 (≈ 7.83 µM)

system: Staphylococcus aureus; test: Antibacterial activity against methicillin-resistant Staphylococcus aureus USA600 measured after overnight incubation by broth double-dilution method; type: functional; conditions: not given; in short: as §1

Compound	MIC [µg/mL]
O=c1c2ccccc2sn1CCc1ccccc1	3.9 (≈ 15.3 µM)

system: Staphylococcus epidermidis; test: Antibacterial activity against Staphylococcus epidermidis ATCC 35984 measured after overnight incubation by broth double-dilution method; type: functional; conditions: RP62A
In short: (§2)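 MIC by broth double-dilution in Mueller-Hinton medium. Re-testing at the time-kill inoculum used 1×10^6 CFU/mL.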

Compound	MIC [µg/mL]
O=c1c2ccccc2sn1CCc1ccccc1	2 (≈ 7.83 µM)

system: Enterococcus faecalis; test: Antibacterial activity against Enterococcus faecalis ATCC 29212 measured after overnight incubation by broth double-dilution method; type: functional; conditions: not given; in short: as §2

Compound	MIC [µg/mL]
O=c1c2ccccc2sn1CCc1ccccc1	> 125

system: Enterococcus faecalis; test: Antibacterial activity against Enterococcus faecalis ATCC 49533 measured after overnight incubation by broth double-dilution method; type: functional; conditions: not given; in short: as §2

Compound	MIC [µg/mL]
O=c1c2ccccc2sn1CCc1ccccc1	> 125

system: Enterococcus faecium; test: Antibacterial activity against Enterococcus faecium BM4105-RF measured after overnight incubation by broth double-dilution method; type: functional; conditions: not given; in short: as §1

Compound	MIC [µg/mL]
O=c1c2ccccc2sn1CCc1ccccc1	> 125

system: Enterococcus; test: Antibacterial activity against Vancomycin-resistant Enterococcus measured after overnight incubation by broth double-dilution method; type: functional; conditions: not given; in short: as §1

Compound	MIC [µg/mL]
O=c1c2ccccc2sn1CCc1ccccc1	1 (≈ 3.92 µM)

system: Listeria monocytogenes; test: Antibacterial activity against Listeria monocytogenes ATCC 19115 measured after overnight incubation by broth double-dilution method; type: functional; conditions: not given; in short: as §2

Compound	MIC [µg/mL]
O=c1c2ccccc2sn1CCc1ccccc1	3.9 (≈ 15.3 µM)

system: Mycolicibacterium smegmatis; test: Antibacterial activity against Mycobacterium smegmatis MC2-155 measured after overnight incubation by broth double-dilution method; type: functional; conditions: str. MC2 155; in short: as §1

Compound	MIC [µg/mL]
O=c1c2ccccc2sn1CCc1ccccc1	2 (≈ 7.83 µM)

system: not listed separately; test: Cytotoxicity against HEK293 cells assessed as cell death at […] measured after 24 hrs by resazurin dye-based fluorescence analysis relative to untreated control; type: toxicity; conditions: human, hek293, 24 h

Compound	Activity [%]
O=c1c2ccccc2sn1CCc1ccccc1	> 20
